This sample holds only a part of the variants without activity.
B1: tRNA (parent)
chain: GUUCCGUUGGCGUAAUGGUAACGCGUCUCCCUCCUAAGGAGAAGACUGCGGGUUCGAGUCCCGUACGGAACG

Variants of: B1
Experiment: yeast fitness relative to wild type (ratio to wild type); higher = fitter; tRNA-Arg(CCU), competitive growth, 37 C, YPD
How it was run: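 Gene amplicons from the start population and from each of six end populations were read by 100-nucleotide paired-end sequencing. Those end populations came from pooled Saccharomyces cerevisiae strains carrying tRNA-Arg(CCU) gene variants at the native locus, competed in YPD at 37°C for 24 hours. Fitness relative to wild type was worked out from changes in genotype frequencies. Genotypes needed ≥ 100 starting reads, and estimates < 0.5 were set to 0.5.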
GUUCCGUUGGCGUAAUGGUAACGCGUCUCCAUCCUUAGGAGAAGACUGCGGGUUCGAGUCCCGUACGGAACG [C31A A36U] gave a yeast fitness of 0.705.
Variant GUUCCGUUGGCGUAAUGGUAACGCGUCUCUCUCCUAAGAAGAAGACUGCGGGUUCGAGUCCCGUACGGAACG [C30U G39A] has a yeast fitness of 0.897.
In the case of GUUCCGUUGGCGUAAUGGUAACGCGUCUCUCUCCUAAGGAGAAGACUGCGGGUACGAGUCCCGUAUGGACCG [C30U U54A C66U A70C], the yeast fitness is reported as ≤ 0.5.
For GUUCCGUUGGCGUAAUGGUAACGCGUCUCUCUCCUAAGCAGAAGACUGCGGGAUCGAGUCCCGUACGGAACG [C30U G39C U53A], the yeast fitness was ≤ 0.5.
Variant GUUCCGUUGGCGUAAUGGUAACGCGUCUCUCUCCUAAGGAGAAGACAGCGGGUUCGAGUCCCGUACCGAACG [C30U U47A G67C] has a yeast fitness of 0.567.
With GUUCCGUUGGCGUAAUGGUAACGCGUCUCCAUCCUCAGGAGAAAACUGCGGGUUCGUGUCCCGUAAGGAACG [C31A A36C G44A A57U C66A] the yeast fitness was ≤ 0.5.
In the case of GUUCCGUUGGCGUAAUGGUAACGCGUCUCUCGCCUGUGGAGAAGACAGCGGGUUCGAGUCCCGUACGGAACG [C30U U32G A36G A37U U47A], the yeast fitness is reported as 0.559.
With GUUCCGUUGGCGUAAUGGUAACGCGUCUCUCUCCUAAGGAGAAGACUGCGGGUCCGCGUCCCGUACGGACCG [C30U U54C A57C A70C] the yeast fitness was ≤ 0.5.
Work on GUUCCGUUGGCGUAAUGGUAACGCGUCUCUCUCCUAAUGAGAAGACUGCGGGUUCGAGUCCCGUACGGAACG [C30U G38U] yielded a yeast fitness of 0.824.
Variant GUUCCGUUGGCGUAAUGGUAACGCGUCUCUCUCCUAAGGAGAAGACUGCGGGUUCGAGUCCCGUACGAAACG [C30U G68A] has a yeast fitness of 0.744.
GUUCCGUUGGCGUAAUGGUAACGCGUCUCUCUCCUAAGGAGAAGACUGCGGGUUCGAGUCCCGUACGUAACG [C30U G68U] showed a yeast fitness of 0.923.
GUUCCGUUGGCGUAAUGGUAACGCGUCUCUCUCCUAAGGACAAGACUGCGGGUUCGAGUCCCGUACGGAACG [C30U G41C] showed a yeast fitness of 0.651.
Work on GUUCCGUUGGCGUAAUGGUAACGCGUCUCUCUCCUAAGGAAAAGACUGCGGGUUCGAGUCCCGUACGGAACG [C30U G41A] yielded a yeast fitness of 0.842.
GUUCCGUUGGCGUAAUGGUAACGCGUCUCUCUCCUAAGGAGAAGACCGCGGGUUCGAGUCCCGUACGGAACG [C30U U47C] gave a yeast fitness of 0.835.
In the case of GUUCCGUUGGCGUAAUGGUAACGCGUCUCUCGCCUAGGGAGAAGACUGCGGGUUCGAGUCCCGUACGGAACG [C30U U32G A37G], the yeast fitness is reported as ≤ 0.5.
GUUCCGUUGGCGUAAUGGUAACGCGUCUCUCUCCUAAGGAGAAGACUGCGGGUUCAAGUCCCGUACCGAACG [C30U G56A G67C] showed a yeast fitness of 0.603.
For GUUCCGUUGGCGUAAUGGUAACGCGUCUCCAUCCUACGGAGAAGAUUGCGGGUUCGAGUCCCGUACGGAACG [C31A A37C C46U], the yeast fitness was ≤ 0.5.
GUUCCGUUGGCGUAAUGGUAACGCGUCUCUCUCCUAAGGAGAAGACUGCCGGUUCGAGUCCCGUAUGGAACG [C30U G50C C66U] gave a yeast fitness of 0.526.
In the case of GUUCCGUUGGCGUAAUGGUAACGCGUCUCUCUCCUAAGGAGAAGACUGCGGGUACGAGUCCCGUACGGAUCG [C30U U54A A70U], the yeast fitness is reported as 0.572.
Work on GUUCCGUUGGCGUAAUGGUAACGCGUCUCUCUCCUAAGGAGAAGACUGCGGGUACGAGUCCCGUACGGAGCG [C30U U54A A70G] yielded a yeast fitness of 0.518.
GUUCCGUUGGCGUAAUGGUAACGCGUCUCCAUCCUGAGGAGAAGACUGCGGGUUCGUGUCCCGUACGGAACG [C31A A36G A57U] gave a yeast fitness of 0.539.
With GUUCCGUUGGCGUAAUGGUAACGCGUCUCUCUCCAAAGGAGGAGACUGCGGGUUCGAGUCUCAUACGGAACG [C30U U35A A42G C61U G63A] the yeast fitness was 0.519.
For GUUCCGUUGGCGUAAUGGUAACGCGUCUCUCUCCUAAGGAGAAGACUGCGGAUUCGAGUCCCGUACGCAACG [C30U G52A G68C], the yeast fitness was ≤ 0.5.
For GUUCCGUUGGCGUAAUGGUAACGCGUCUCUCCCCUAAGGAGAAGACUGCGGGUACGAGUCCCGUACGGAACG [C30U U32C U54A], the yeast fitness was ≤ 0.5.
For GUUCCGUUGGCGUAAUGGUAACGCGUCUCUCUCCUAAGGAGAAGACUGCGGGUUCGAGUCCCGUACGACACG [C30U G68A A69C], the yeast fitness was 0.544.
For GUUCCGUUGGCGUAAUGGUAACGCGUCUCUCUCCUAAGGAGAACACUGCGGGUUCGAGUCCCGUUCGGAACG [C30U G44C A65U], the yeast fitness was ≤ 0.5.
For GUUCCGUUGGCGUAAUGGUAACGCGUCUCUCUCCUAAGGAGAAGACUGCGCGUUCGAGUCCCGUACGGAACG [C30U G51C], the yeast fitness was 0.535.
GUUCCGUUGGCGUAAUGGUAACGCGUCUCUCUCCUAAGGAGAAGACUGCGAGUUCGAGUCCCGUACGGAACG [C30U G51A] showed a yeast fitness of 0.7.
In the case of GUUCCGUUGGCGUAAUGGUAACGCGUCUCUCUCCUAAGGAGAAGACUGCGCGUUCGAGUCCCGUACAGAACG [C30U G51C G67A], the yeast fitness is reported as ≤ 0.5.
Work on GUUCCGUUGGCGUAAUGGUAACGCGUCUCUCUCCUAACGAGAAGACUGCGGGUUCGAGUCUCGUACGGAACG [C30U G38C C61U] yielded a yeast fitness of 0.542.
For GUUCCGUUGGCGUAAUGGUAACGCGUCUCUCUCCUAACGGGAAGACUGCGGGUUCGAGUCCCGUACGGAACG [C30U G38C A40G], the yeast fitness was 0.569.
In the case of GUUCCGUUGGCGUAAUGGUAACGCGUCUCUCUCCUAAGGAGAAGACCGCGGGUUCGAGUCCCGUGCGGAACG [C30U U47C A65G], the yeast fitness is reported as ≤ 0.5.
In the case of GUUCCGUUGGCGUAAUGGUAACGCGUCUCCAUCCUACGGAGAAGACUGCGGGUUCGAGUCCCGUACAGAACG [C31A A37C G67A], the yeast fitness is reported as ≤ 0.5.
With GUUCCGUUGGCGUAAUGGUAACGCGUCUCUCUCCCAAGGAGCAGACUCCGGGUUCGAGUCCCGUACGGAACG [C30U U35C A42C G48C] the yeast fitness was ≤ 0.5.
Variant GUUCCGUUGGCGUAAUGGUAACGCGUCUCUCUCCUAAGGAGAAGACUGCGGGUUCGAGUCCCGCACGGAACG [C30U U64C] has a yeast fitness of 0.902.
With GUUCCGUUGGCGUAAUGGUAACGCGUCUCUCUCCUAAGGAGAACACUGCGAGUUCGAGUCUCGUACGGAACG [C30U G44C G51A C61U] the yeast fitness was ≤ 0.5.
For GUUCCGUUGGCGUAAUGGUAACGCGUCUCUCUCCUAACGAGAAGACUGCGGGUUAGAGUCCCGUACAGAACG [C30U G38C C55A G67A], the yeast fitness was ≤ 0.5.
